Screening data (PubChem BioAssay)
Apaf1 inhib = inhibitors of human Apaf-1 apoptosome | inhibition, % at 20 µM | reconstituted apoptosome caspase-3 activity, DEVD-Rh110 fluorescence | 330,000 compounds, 0.71% hits | O14727; active = inhibition of at least 40% at 20 µM;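 note: plate controls were DMSO wells for no effect and DEVD-CHO caspase inhibitor wells for full effect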
Target sequence (O14727 whole entry, looked up): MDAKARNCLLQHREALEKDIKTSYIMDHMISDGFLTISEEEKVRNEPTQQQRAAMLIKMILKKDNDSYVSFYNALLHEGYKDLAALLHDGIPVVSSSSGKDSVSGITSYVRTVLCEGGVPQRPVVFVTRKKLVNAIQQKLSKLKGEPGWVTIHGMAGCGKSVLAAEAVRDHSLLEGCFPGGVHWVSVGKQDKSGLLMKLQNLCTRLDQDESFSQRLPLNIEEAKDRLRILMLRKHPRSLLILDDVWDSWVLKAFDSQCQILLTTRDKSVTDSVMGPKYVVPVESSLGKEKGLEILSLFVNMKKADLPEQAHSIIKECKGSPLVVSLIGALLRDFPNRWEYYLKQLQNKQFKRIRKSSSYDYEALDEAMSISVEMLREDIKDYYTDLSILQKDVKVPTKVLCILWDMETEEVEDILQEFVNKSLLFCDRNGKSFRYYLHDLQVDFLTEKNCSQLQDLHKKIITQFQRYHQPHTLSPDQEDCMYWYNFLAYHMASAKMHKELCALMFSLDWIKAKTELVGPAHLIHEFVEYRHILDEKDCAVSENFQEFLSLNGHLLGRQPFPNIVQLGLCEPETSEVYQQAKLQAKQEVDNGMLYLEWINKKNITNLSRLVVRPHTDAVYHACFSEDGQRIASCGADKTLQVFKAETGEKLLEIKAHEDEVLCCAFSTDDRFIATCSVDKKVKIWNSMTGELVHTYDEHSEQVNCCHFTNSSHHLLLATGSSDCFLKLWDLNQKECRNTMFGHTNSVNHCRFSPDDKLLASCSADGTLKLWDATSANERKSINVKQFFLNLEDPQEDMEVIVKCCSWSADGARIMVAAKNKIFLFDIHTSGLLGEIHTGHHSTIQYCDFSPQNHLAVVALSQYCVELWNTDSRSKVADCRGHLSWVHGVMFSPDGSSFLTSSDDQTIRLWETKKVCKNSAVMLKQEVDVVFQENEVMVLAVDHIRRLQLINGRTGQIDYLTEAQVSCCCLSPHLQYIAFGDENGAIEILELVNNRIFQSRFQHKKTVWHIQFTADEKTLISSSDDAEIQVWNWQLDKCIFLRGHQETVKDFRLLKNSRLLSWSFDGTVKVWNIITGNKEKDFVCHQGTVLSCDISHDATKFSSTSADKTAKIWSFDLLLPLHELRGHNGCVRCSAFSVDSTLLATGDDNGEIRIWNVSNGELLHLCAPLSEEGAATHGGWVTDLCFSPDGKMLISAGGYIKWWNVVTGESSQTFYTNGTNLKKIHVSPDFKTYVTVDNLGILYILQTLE
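System: Apoptosome proteins | Medium: Hepes pH 7.5 with detergent and BSA | Also added: Cytochrome c trigger plus (Z-DEVD)2-Rh110 caspase-3 substrate | Incubation: 30 min compound preincubation, 50 min activation, room temperature | Detection: Rhodamine 110 fluorescence at Ex 480/Em 540 nm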
DSG3 Ab inh = blocks pemphigus antibody binding to human desmoglein-3. P32926. binding (percent of control), % at 10 µM. AID 588358. 310,000 compounds, 0.48% hits. DSG3-coupled beads, scFv-anti-DSG3-GFP binding, flow cytometry; stronger effect = lower value;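 active = binding more than 3 SD below its plate's average and above zero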
MEKK2 mut-MEK5 = signal of MEK5 binding to mutant human MEKK2 PB1 domain | bead flow cytometry, Alexa488-MEK5 binding to MEKK2 mutant | percent response, % at 10 µM | 290,000 compounds, 0.35% hits; in the data active = percent response above about 24%, passing the limit was not always enough
MEKK2 WT-MEK5 = raises or lowers MEK5 binding to wildtype human MEKK2 PB1 domain. binding response (% of control), % at 10 µM. 290,000 compounds, 1.1% hits. bead flow cytometry, Alexa488-MEK5 binding to MEKK2 WT; actives lie on both sides; in the data active = binding response below about 67% or above about 130%
UBC13 inh = inhibitors of human UBC13 polyubiquitin chain formation; P61088; inhibition, % at 20 µM; TR-FRET; AID 485273; 330,000 compounds, 0.47% hits; in the data active = inhibition above about 45%, passing the limit was not always enough
MEKK3 PB1 HTS = raises or lowers MEK5 binding to the human MEKK3 PB1 domain | binding response (% of control), % at 10 µM | 290,000 compounds, 1.4% hits | bead-based flow cytometry, Alexa488-MEK5 binding to MEKK3; actives lie on both sides; 0 = blocked by unlabeled MEK5, 100 = vehicle | AID 1529 | Q99759;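 active = binding response more than 3 SD above or below the average of its plate-row segment, actives on both sides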;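 note: Alexa488 bead fluorescence after subtracting the streptavidin-only scavenger bead signal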
MEKK2wt confirm = raises or lowers MEK5 binding to wildtype human MEKK2, retest | AID 1892 | 5,900 compounds, 2.4% hits | bead flow cytometry, Alexa488-MEK5 binding to MEKK2 WT; actives lie on both sides | binding response (% of control), % at 10 µM | shares compounds with MEKK3 PB1 HTS; in the data active = binding response below about 16% or above about 210%; inactive = in between
MEKK2mut confirm = signal of MEK5 binding to mutant human MEKK2, retest; shares compounds with MEKK3 PB1 HTS; bead flow cytometry, Alexa488-MEK5 binding to MEKK2 mutant; percent response, % at 10 µM; 5,900 compounds, 2% hits; AID 1893; in the data active = percent response mostly above about 71%, no sharp cut-off; inactive = mostly below about 38%;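 note: higher means compound restores mutant binding toward wildtype level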
MEKK3-MEK5 inh = MEKK3-MEK5 PB1 inhibition, single concentration confirmation; 5,900 compounds, 1.8% hits; bead flow cytometry, Alexa488-MEK5 binding to MEKK3; stronger effect = lower value; shares compounds with MEKK3 PB1 HTS; binding response (% of control), % at 10 µM; AID 1894;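 active = binding response below 72% of control, or above a set upper limit, though filed actives all read lower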;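 note: 100% = DMSO only wells and 0% = binding blocked by excess unlabeled MEK5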
Numbers without * were called inactive; nt = not tested or not shown; [ ] = remark or other dose. Rows were chosen to be rich in hits. Some 3.2% of all compounds tested hit in one or more screens of this group.

SMILES	Apaf1 inhib	DSG3 Ab inh	MEKK2 mut-MEK5	MEKK2 WT-MEK5	UBC13 inh	MEKK3 PB1 HTS	MEKK2wt confirm	MEKK2mut confirm	MEKK3-MEK5 inh
NNC(=O)[C@@H]1C[C@@H]1c1ccccc1	-3	85	0	111	1	153*	84	-13	84
N/C(=N\N=C/c1ccc(F)cc1)N/N=C\c1ccc(F)cc1	28	118	31*	159*	12	110	162	38	108
COc1cc(CN2CCN(c3ccccc3C)CC2)cc([N+](=O)[O-])c1O	10	100	-16	49*[inhibitor]	-31	62*[inhibitor]	101	2	100
O=[N+]([O-])c1ccc(N/N=C/c2sc(N3CCOCC3)nc2-c2ccccc2)c(S(=O)(=O)Nc2ccc(Cl)cc2)c1	nt	136	-32	nt	nt	11*[inhibitor]	79	-9	82
CNS(=O)(=O)c1ccc(NCC2COc3ccccc3O2)c([N+](=O)[O-])c1 (stereo not drawn)	9	101	-1	103	-6	133*	102	0	101
COc1ccc(Cc2noc(-c3ccccc3)n2)cc1OC	0	108	-3	91	11	95	nt	nt	nt
CCOC(=O)c1ccccc1NC(=O)COC(=O)Cc1ccccc1F	21	107	nt	nt	2	nt	nt	nt	nt
CCOC(=O)C1CCN(C(=O)C2CCN(c3nc4ccc(OC)cc4s3)CC2)CC1	12	nt	7	118	3	122*	110	8	108
COc1cc(C(=O)OCC(=O)N2CCNC2=O)cc(Cl)c1OC	4	101	nt	nt	-1	nt	nt	nt	nt
CN(CCOc1ccc(Cl)cc1)C(=O)Cc1ccc(S(=O)(=O)N2CCOCC2)s1	-1	108	nt	nt	0	nt	nt	nt	nt
CCN1CCN(c2cc(C)c3cc(NC(=O)Cc4ccc(OC)c(OC)c4)ccc3n2)CC1	13	110	26*	123	6	111	118	29	104
COc1ccccc1N1CCN(S(=O)(=O)c2ccc(Cl)s2)CC1	-13	101	-39	-4.0*[inhibitor]	5	0.0*[inhibitor]	25	-21	56*
Nc1ccc2c(c1)C(O)c1cccc(C(=O)O)c1-2 (stereo not drawn)	nt	97	nt	nt	nt	nt	nt	nt	nt
COc1cccc(C(=O)Nc2ccc(C(=O)NCC3CCCO3)cc2)c1 (stereo not drawn)	-22	105	nt	nt	3	nt	nt	nt	nt
CC(CCc1ccccc1)NC(=O)C(=O)c1c[nH]c2ccccc12 (stereo not drawn)	-2	115	2	102	10	105	nt	nt	nt
C[N+](C)(CCOc1ccccc1)Cc1ccccc1 (tested in a mixture with another compound)	7	nt	-2	99	-24	99	nt	nt	nt
CCC(=O)c1c[nH]c(C(=O)NCCCN2CCOCC2)c1	2	95	-3	99	3	100	nt	nt	nt
C[C@H](CO)NC(=O)c1nc[nH]c1C(=O)N[C@@H](C)c1ccccc1	nt	100	nt	nt	nt	nt	nt	nt	nt
O=C(NCCCN1CCC(Cc2ccccc2)CC1)c1ccc2nc(N3CCOCC3)sc2c1	13	104	9	144*	5	104	147	17	101
Cc1cc(NCc2ccccc2)c2ccccc2n1	-2	119	8	149*	0	111	116	9	103
O=C(NC1(C(F)(F)F)N=C(c2ccccc2)NC1=O)c1ccccc1F (stereo not drawn)	-1	103	0	106	4	134*	109	12	105
COCc1[nH]nc2c1C1(C(=O)N(C)c3ccccc31)C(C#N)=C(N)O2 (stereo not drawn)	0	nt	-5	79	3	79*[inhibitor]	106	4	103
CC(Sc1nnc(C2CC2)n1C)C(=O)Nc1ccc(N2CCOCC2)cc1 (stereo not drawn)	-5	107	nt	nt	-4	nt	nt	nt	nt
Cc1ccc(N(C(=O)CS(=O)CC(=O)Nc2ccc(F)cc2)C(C(=O)NC2CCCCC2)c2ccco2)cc1 (stereo not drawn)	25	106	0	105	-10	132*	99	7	102
Cc1cccc(Cc2c(C)nc3nc(SCC(=O)NCc4ccco4)nn3c2C)c1	25	nt	7	122	-7	126*	102	-1	101
SMILES	Apaf1 inhib	DSG3 Ab inh	MEKK2 mut-MEK5	MEKK2 WT-MEK5	UBC13 inh	MEKK3 PB1 HTS	MEKK2wt confirm	MEKK2mut confirm	MEKK3-MEK5 inh
Cc1[nH]nc(SCC(=O)NCc2ccc(F)cc2)c1[N+](=O)[O-]	2	84	-1	103	7	131*	104	2	101
CCOc1ccc(N(C(=O)c2snc(C(N)=O)c2N)C(C)C(=O)NC2CCCCC2)cc1 (stereo not drawn)	8	101	-9	93	44	100	nt	nt	nt
O=C(Nc1ccc(F)cc1)OCCN1CCN(Cc2ccccc2)CCC1=O	6	102	-2	2.0*[inhibitor]	7	2.0*[inhibitor]	103	-3	100
O=C(CSc1n[nH]c(=O)[nH]c1=O)c1ccccc1[N+](=O)[O-]	-13	100	-33	70	7	64*[inhibitor]	102	3	107
O=C(COC(=O)C1CC1)NCc1ccccc1	2	105	nt	nt	-5	nt	nt	nt	nt
COc1cc(C(CCN2CCOCC2)c2c(OC)cc(OC)c3c2OC(=O)CC3c2ccc(N(C)C)cc2)cc(OC)c1OC (stereo not drawn)	20	111	4	102	13	99	nt	nt	nt
O=C(CN1CCN(c2ccccc2)CC1)Nc1ccc(Oc2ccccc2)cc1	26	103	-15	1.0*[inhibitor]	1	2.0*[inhibitor]	114	5	108
CC(C)(C)c1ccc(C(=O)NNc2cc(N3CCOCC3)nc(N3CCOCC3)n2)cc1	36	109	-13	90	12	102	nt	nt	nt
COc1ccc(N=C2S/C(=C\c3cccs3)C(=O)N2CC(C)C)cc1	3	111	-7	90	-3	82*[inhibitor]	103	-1	107
CC(=O)Nc1ccc(S(=O)(=O)NCC2CCC(C(=O)NCc3ccccc3)CC2)cc1 (stereo not drawn)	-5	97	1	129	-7	138*	101	4	101
COC(=O)c1ccc(S(=O)(=O)N2Cc3ccccc3C2)cc1	9	97	1	117	-7	135*	101	8	102
C#CCOCCOCCOCCNc1nc(N2CCOCC2)nc(N2CCN(C(=O)[C@H](CCCN=C(N)N)n3cc(C(N)[C@@H](C)CC)nn3)CC2)n1 (stereo partly drawn)	25	105	nt	nt	30	nt	nt	nt	nt
CN1CCN(C(=S)c2cn(CCOc3ccccc3)c3ccccc23)CC1	18	94	-2	109	21	104	nt	nt	nt
